From PubChem BioAssay
Most compounds without a hit are left out; they make up all but 3.4% or so of the library.
PolyA inh: polyadenylation inhibitors in yeast reporter cells, primary screen, luminescence, S. cerevisiae. S. cerevisiae SKY197-pL101 polyadenylation reporter, beta-gal luminescence; efflux-impaired pdr1/pdr3 knockout yeast; score 100 = 6 SD above DMSO. activity score, % at 12 µM. actives 0.02% (n = 300,000). AID 1875, 2009;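 active = lowest replicate activity score at least 50, where 100 means six control SD above control mean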;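 also: yeast exposed to compound for 9 h at 30 °C; higher score means more reporter readthrough which indicates perturbed polyadenylation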
UCH37 inh: inhibitors of human UCH37 deubiquitinase, primary screen, biochemical, Ub-AMC cleavage, fluorescence; Ubiquitin carboxyl-terminal hydrolase isozyme L5 (Homo sapiens), Q9Y5K5; purified proteasome/UCH37; inhibition, % (no concentration beside the values); actives 0.33% (n = 330,000); AID 588478, 2011;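 active = mean inhibition over replicate wells above about 20%, limit read from the data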
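Material: human UCH37 enzyme supplied as purified proteasome complex / Amount: 0.15 nM proteasome as dispensed / Buffer or medium: pH 7.4 Tris-HCl (50 mM) with ovalbumin, ATP-MgCl2, DTT / Times: preincubation 30 min, reaction 25 min, room temperature / Technique: AMC fluorescence from Ub-AMC cleavage, excitation 355 nm, emission 460 nm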
A3G deaminase: APOBEC3G DNA deaminase inhibitors, primary screen, biochemical, fluorescence, single-stranded DNA substrate, uHTS. DNA dC->dU-editing enzyme APOBEC-3G (Homo sapiens), Q9HC16. recombinant A3G, ssDNA deamination FAM/TAMRA fluorescence. inhibition, % at 20 µM. actives 0.28% (n = 330,000);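 active = inhibition of at least 40% at 20 µM, with no more than 30% in the related APOBEC3A deaminase screen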
A3A deaminase: APOBEC3A ssDNA deaminase inhibitors, primary screen, selectivity assay for APOBEC3G inhibitor project, biochemical, FAM/TAMRA oligo cleavage fluorescence; recombinant A3A, FAM/TAMRA ssDNA deamination fluorescence; inhibition, % at 20 µM; actives 0.41% (n = 330,000);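 active = at least 40% inhibition at 20 µM here, with at most 30% in a related deaminase screen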
AHR act: AHR activators, primary screen, cell-based, luminescence, luciferase reporter, human; activation, % at 5 µM; AID 2796, 2010; Aryl hydrocarbon receptor (Homo sapiens), P35869; actives 2.5% (n = 320,000); AHR-responsive luciferase reporter cells; in the data active = activation above about 47%
Target sequence (P35869 whole entry, looked up): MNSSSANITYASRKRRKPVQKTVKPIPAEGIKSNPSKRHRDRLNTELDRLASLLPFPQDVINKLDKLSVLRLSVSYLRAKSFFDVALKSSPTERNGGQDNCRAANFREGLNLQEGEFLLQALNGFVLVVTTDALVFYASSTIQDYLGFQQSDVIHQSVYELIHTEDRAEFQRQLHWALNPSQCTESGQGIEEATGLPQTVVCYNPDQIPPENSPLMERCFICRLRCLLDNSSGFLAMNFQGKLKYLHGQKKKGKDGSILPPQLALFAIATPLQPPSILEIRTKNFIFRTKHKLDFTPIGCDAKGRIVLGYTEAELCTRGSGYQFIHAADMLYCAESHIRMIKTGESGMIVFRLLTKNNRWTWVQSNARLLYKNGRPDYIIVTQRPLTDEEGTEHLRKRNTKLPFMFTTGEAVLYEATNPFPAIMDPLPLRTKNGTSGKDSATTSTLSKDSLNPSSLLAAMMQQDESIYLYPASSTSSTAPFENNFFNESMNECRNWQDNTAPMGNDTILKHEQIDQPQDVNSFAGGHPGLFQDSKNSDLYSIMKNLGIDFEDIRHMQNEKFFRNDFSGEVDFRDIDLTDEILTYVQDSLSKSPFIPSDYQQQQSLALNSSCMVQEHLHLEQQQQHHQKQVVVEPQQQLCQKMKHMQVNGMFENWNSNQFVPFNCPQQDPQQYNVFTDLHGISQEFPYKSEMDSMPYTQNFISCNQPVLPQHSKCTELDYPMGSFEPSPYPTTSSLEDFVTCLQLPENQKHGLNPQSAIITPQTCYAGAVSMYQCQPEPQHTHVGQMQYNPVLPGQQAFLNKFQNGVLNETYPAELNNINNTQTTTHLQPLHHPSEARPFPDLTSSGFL
Arrestin-AP2 inh: inhibitors of beta-arrestin/AP2 binding, primary screen, biochemical, GPCR trafficking, flow cytometry. FITC-arrestin peptide / GST-AP2 beads; AP2 beta2 appendage carries R879A mutation. actives 0.31% (n = 340,000). inhibition, % at 10 µM. beta-arrestin 1 C-terminal peptide binding to AP2 beta2-adaptin appendage (human). AID 504490, 2011;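 active = inhibition above a set limit, near 3 SD of compounds lacking own fluorescence, cut at about 54% in these data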
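test system = AP2 appendage R879A on GSH beads | buffer or medium = PBS plus Tween 20 (0.05%) and BSA (0.1%) | incubation = 12 min plus 1 h, RT | detection = bead flow cytometry, FITC channel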
Numbers stand for hits; – = inactive; · = no result given.

SMILES	PolyA inh	UCH37 inh	A3G deaminase	A3A deaminase	AHR act	Arrestin-AP2 inh
CCCCNC(=S)N(C)/N=C/c1c(C)[nH]c2ccccc12	–	·	–	–	71	–
Cc1scc(C(=O)NN=Cc2ccc(OC(C)C)cc2)c1C	·	–	·	·	·	·
CCOc1cccc(-c2c(C(=O)NN=Cc3c(F)cccc3Cl)nnn2-c2nonc2N)c1	·	–	·	·	·	·
CS(=O)(=O)n1nc(-c2ccc(Cl)cc2)nc1N	–	–	–	–	–	–
Cc1cc(C)c(S(=O)(=O)N=C2C=CC(=O)C(Cl)=C2)c(C)c1	·	–	·	·	·	·
CC(=O)C1=C(c2ccccc2)N(C(C)=O)n2c(C)nnc2S1	–	–	–	–	50.6	–
CC(=NNC(=O)CCc1c(C)n[nH]c1C)c1cccc([N+](=O)[O-])c1	·	–	·	·	·	·
CCCc1nnc(NC(=O)c2oc3ccccc3c2COCC)s1	·	–	–	–	·	–
Cn1c(SCC(=O)Nc2cccc(F)c2)nnc1-c1cccnc1	–	–	–	–	–	–
COc1ccc(OC)c(NC(=O)Nc2cccnc2)c1	·	–	–	–	·	–
CCCOc1ccc(-c2c(C(=O)NN=Cc3ccsc3)nnn2-c2nonc2N)cc1	·	–	·	·	·	·
CCOC(=O)/C(=C/c1cn(C)c2ccccc12)NC(=O)c1ccccc1	–	–	–	–	49	–
O=c1oc2ccccc2c(Nc2cccc3cccnc23)c1[N+](=O)[O-]	–	–	–	–	57	–
CCOC(=O)C(C)C(C)=NNC(=O)CCC(=O)Nc1cc(C)ccc1C (configuration not stated)	·	–	·	·	·	·
COc1ccc(OC)c(C=NNC(=O)c2[nH]nc3c2CCc2ccccc2-3)c1	·	–	·	·	·	·
CSc1ccccc1NC(=O)c1ccc([N+](=O)[O-])cc1	–	–	–	–	–	–
Cc1cnn(-c2cc(NN=Cc3ccccc3)ncn2)c1	·	–	·	·	·	·
CC(=NNc1nc2ccccc2s1)c1ncccn1	·	·	·	·	·	–
COc1ccc(/C(N)=N/OC(=O)c2cccc([N+](=O)[O-])c2C)cc1	–	–	–	–	54.5	–
O=C(CN(c1cccc(Cl)c1)S(=O)(=O)c1ccc(Cl)cc1)N1CCc2ccccc2C1	–	–	–	–	61	–
O=[N+]([O-])c1ccc(C=NNc2ccc3ccccc3c2)o1	·	–	·	·	·	·
COc1ccc(S(=O)(=O)NN=C(C)c2ccco2)cc1	·	–	·	·	·	·
COc1cccc(N=NC2C(=O)N(C(N)=S)N=C2C)c1 (configuration not stated)	–	–	–	–	–	–
c1ccc(-c2csc(Nc3cccnc3)n2)cc1	–	–	–	–	–	–
Cc1nc(Nc2ccc(S(N)(=O)=O)cc2)sc1C(=O)Nc1ccccc1	–	21	–	–	–	–
SMILES	PolyA inh	UCH37 inh	A3G deaminase	A3A deaminase	AHR act	Arrestin-AP2 inh
CS(=O)(=O)N(CC(=O)Nc1ccc2c(c1)OCO2)Cc1ccc(Cl)cc1	–	–	–	–	65	–
O=C1Nc2ccc(Br)cc2C12NNc1ccccc1O2 (configuration not stated)	–	–	–	–	60.4	–
CC(=O)c1c(N)[nH]c(-c2ccccc2)nc1=S	–	–	–	–	62	–
Cc1ccc(/C=N/NC(=O)c2cccc(S(=O)(=O)Nc3ccccc3Cl)c2)s1	–	·	–	–	53	–
c1ccc2c(Nc3nc(N4CCOCC4)c4ccccc4n3)cccc2c1	–	–	–	–	71	–
CC(=O)N(C)C1=C(N2CCOCC2)C(=O)c2ccccc2C1=O	–	22	–	–	–	–
Cc1cc(=O)[nH]c(NN=Cc2ccc(-c3ccc([N+](=O)[O-])cc3)o2)n1	·	–	·	·	·	·
Cc1ccccc1C(=O)NC(=S)NCC(=O)c1ccccc1	–	–	–	–	–	–
Fc1cccc(C=NNc2ccccn2)c1	·	–	·	·	·	·
CN(N=Cc1ccc2c(c1)OCO2)c1nc(N2CCOCC2)nc(N2CCOCC2)n1	·	–	·	·	·	·
CSc1nc(/C=C2\C=Nc3ccccc32)c(O)n1C	–	·	–	–	51	–
CC(/C=C/c1ccccc1)=NNC(N)=S	·	–	·	·	·	·
O=C(NN=Cc1cccnc1)c1ccc(Cl)cc1Cl	·	–	·	·	·	·
CNC(=O)Cn1ncc2c(C)n(Cc3ccc(C)cc3)c(C)c2c1=O	–	–	–	–	–	–
CCOc1ccc2nc(NCCNC(=O)C(C)C)c(C)cc2c1	–	–	–	–	48	–
C/C(=N\Nc1nc2ccccc2s1)c1cccs1	–	·	–	–	58	–
COc1ccc2[nH]c(-c3cccc(F)c3)cc(=O)c2c1	–	–	–	–	58	–
Cc1nn(-c2ccccn2)c2nc(-c3cccs3)cc(C(=O)NCc3ccco3)c12	–	–	–	–	–	–
C#CCn1cccc(C(=O)Nc2ccc(OC)cc2)c1=O	–	–	–	–	–	–
O=C(Nc1cccc(C(F)(F)F)c1)Oc1ccc(Cl)c2cccnc12	–	·	·	·	49	–
COc1ccc(C)cc1NC(=O)c1ccc(OC(F)F)cc1	–	–	–	–	70	–
O=C(Nc1ccc2c(c1)OCO2)C1CCCN(S(=O)(=O)c2cccs2)C1 (configuration not stated)	–	–	–	–	66	–
COc1ccc(CC(=O)Nc2ccc(-c3noc(-c4cccc(OC)c4)n3)cc2)cc1	–	–	–	–	–	–
O=C(O)CN1C(=O)/C(=C\c2cc(Br)ccc2OCc2ccccc2F)SC1=S	–	24	–	–	–	–
N#C/C(=C/c1ccc([N+](=O)[O-])cc1)C(=O)Nc1ccccc1O	–	·	–	–	67.8	–
SMILES	PolyA inh	UCH37 inh	A3G deaminase	A3A deaminase	AHR act	Arrestin-AP2 inh
Cn1c(N)c(C(=O)/C=C/c2ccccc2)c(=O)[nH]c1=O	–	–	–	–	47	–
CCc1ccc(N2CN=c3sc(=Cc4ccccc4)c(=O)n3C2)cc1	·	–	·	·	·	·
Cc1cccc(OCC(=O)NC(C)C(=O)N/N=C/c2c(OCc3ccccc3)ccc3ccccc23)c1 (configuration not stated)	–	·	–	–	88	–
CC(=O)c1c(C)[nH]c(C(=O)Nc2ccccc2N2CCOCC2)c1C	–	–	–	–	72	–
O=C(Nc1ccc2c(c1)OCO2)c1cccs1	–	–	–	–	88	–
Clc1ccc(OCc2cn3ccccc3n2)c2ncccc12	–	–	–	–	49	–
CCOc1cc(NC(=O)C2CC2)c(OCC)cc1NC(=O)c1ccccc1OCC	–	–	–	–	–	–
COC(=O)c1ccc(/C=C(\C#N)C(=O)NC(C)c2ccccc2)cc1 (configuration not stated)	–	–	–	–	–	–
